ChEMBL document CHEMBL1821569, “Synthesis of novel 1,2,5-trisubstituted benzimidazoles as potential antitumor agents” (2011)

Experiments:
Assay type in all cases: functional
NCI/ADR-RES = assay: Antitumor activity against human NCI/ADR-RES cells after 48 hrs by SRB assay
Procedure, shortened: (§1)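 NCI 60-cell-line secondary screen. Cells were exposed continuously to drug for 48 h at five concentration levels (100, 10, 1.0, 0.1 and 0.01). Growth was estimated by sulforhodamine B protein staining. GI50 is the concentration giving a 50% reduction in net protein increase versus untreated control cells over the incubation. TGI (total growth inhibition) and LC50 (50% cell kill) were also derived.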

MOLT-4 = assay: Antitumor activity against human MOLT4 cells after 48 hrs by SRB assay; conditions: MOLT-4, 48 h; procedure, shortened: as §1
A549 = assay: Antitumor activity against human A549 cells after 48 hrs by SRB assay; conditions: A549, 48 h; procedure, shortened: as §1
SNB-19 = assay: Antitumor activity against human SNB19 cells after 48 hrs by SRB assay; conditions: SNB-19, 48 h; procedure, shortened: as §1
TK-10 = assay: Antitumor activity against human TK10 cells after 48 hrs by SRB assay; conditions: TK-10, 48 h
Procedure, shortened: (§2)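 NCI 60-cell-line secondary screen. Continuous 48 h exposure at five concentration levels. Cell growth estimated by sulforhodamine B protein staining. GI50 taken as the concentration giving 50% reduction in net protein increase relative to untreated control cells over the incubation. TGI (total growth inhibition) and LC50 (50% cell kill) were also derived.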

NCI-H322M = assay: Antitumor activity against human NCI-H322M cells after 48 hrs by SRB assay; procedure, shortened: as §1
CAKI-1 = assay: Antitumor activity against human Caki1 cells after 48 hrs by SRB assay; conditions: CAKI-1, 48 h; procedure, shortened: as §1
[1] = Antitumor activity against human Hs 578T cells after 48 hrs by SRB assay; procedure, shortened: as §1
U-251 = assay: Antitumor activity against human U251 cells after 48 hrs by SRB assay; conditions: U-251, 48 h; procedure, shortened: as §2
SF-539 = assay: Antitumor activity against human SF539 cells after 48 hrs by SRB assay; conditions: SF-539, 48 h; procedure, shortened: as §1
A498 = assay: Antitumor activity against human A498 cells after 48 hrs by SRB assay; conditions: A498, 48 h; procedure, shortened: as §1
KM12 = assay: Antitumor activity against human KM12 cells after 48 hrs by SRB assay; conditions: KM12, 48 h; procedure, shortened: as §1
SF-268 = assay: Antitumor activity against human SF268 cells after 48 hrs by SRB assay; conditions: SF-268, 48 h; procedure, shortened: as §1
HCT-116 = assay: Antitumor activity against human HCT116 cells after 48 hrs by SRB assay; conditions: HCT-116, 48 h; procedure, shortened: as §1
SN12C = assay: Antitumor activity against human SN12C cells after 48 hrs by SRB assay; procedure, shortened: as §1
UACC-257 = assay: Antitumor activity against human UACC257 cells after 48 hrs by SRB assay; conditions: UACC-257, 48 h; procedure, shortened: as §2
EKVX = assay: Antitumor activity against human EKVX cells after 48 hrs by SRB assay; procedure, shortened: as §1
MDA-MB-468 = assay: Antitumor activity against human MDA-MB-468 cells after 48 hrs by SRB assay; conditions: MDA-MB-468, 48 h; procedure, shortened: as §1
OVCAR-4 = assay: Antitumor activity against human OVCAR4 cells after 48 hrs by SRB assay; conditions: OVCAR-4, 48 h; procedure, shortened: as §1
K562 = assay: Antitumor activity against human K562 cells after 48 hrs by SRB assay; conditions: K562, 48 h; procedure, shortened: as §1
SK-OV-3 = assay: Antitumor activity against human SKOV3 cells after 48 hrs by SRB assay; conditions: SK-OV-3, 48 h; procedure, shortened: as §1
PC-3 = assay: Antitumor activity against human PC3 cells after 48 hrs by SRB assay; conditions: PC-3, 48 h; procedure, shortened: as §1
SF-295 = assay: Antitumor activity against human SF295 cells after 48 hrs by SRB assay; conditions: SF-295, 48 h; procedure, shortened: as §1
OVCAR-8 = assay: Antitumor activity against human OVCAR8 cells after 48 hrs by SRB assay; conditions: OVCAR-8, 48 h; procedure, shortened: as §1
SR = assay: Antitumor activity against human SR cells after 48 hrs by SRB assay; procedure, shortened: as §2
MDA-MB-435 = assay: Antitumor activity against human MDA-MB-435 cells after 48 hrs by SRB assay; conditions: MDA-MB-435, 48 h; procedure, shortened: as §1
HOP-62 = assay: Antitumor activity against human HOP62 cells after 48 hrs by SRB assay; conditions: HOP-62, 48 h; procedure, shortened: as §1
MDA-MB-231 = assay: Antitumor activity against human MDA-MB-231 cells after 48 hrs by SRB assay; conditions: MDA-MB-231, 48 h; procedure, shortened: as §1
OVCAR-5 = assay: Antitumor activity against human OVCAR5 cells after 48 hrs by SRB assay; conditions: OVCAR-5, 48 h; procedure, shortened: as §1
UACC-62 = assay: Antitumor activity against human UACC62 cells after 48 hrs by SRB assay; conditions: UACC-62, 48 h; procedure, shortened: as §2
[2] = read-out: LC50 (the source's name)

Compound: COC(=O)c1ccc2c(c1)nc(-c1cc3ccccc3[nH]c1=O)n2-c1cc(C(C)(C)C)[nH]n1
- GI50 (NCI/ADR-RES): 5.29 µM
- TGI (NCI/ADR-RES): > 100 µM
- CC50 (NCI/ADR-RES; [2]): > 100 µM
- GI50 (MOLT-4): 0.445 µM
- LC50 (50% net cell kill) (MOLT-4): > 100 µM
- TGI (MOLT-4): > 100 µM
- GI50 (A549): > 100 µM
- TGI (A549): > 100 µM
- CC50 (A549; [2]): > 100 µM
- GI50 (SNB-19): 7.59 µM
- TGI (SNB-19): > 100 µM
- CC50 (SNB-19; [2]): > 100 µM
- GI50 (TK-10): 16.9 µM
- TGI (TK-10): 55.8 µM
- CC50 (TK-10; [2]): > 100 µM
- GI50 (NCI-H322M): 0.929 µM
- LC50 (50% cell kill) (NCI-H322M): > 100 µM
- TGI (NCI-H322M): > 100 µM
- GI50 (CAKI-1): 0.476 µM
- TGI (CAKI-1): 90.5 µM
- CC50 (CAKI-1; [2]): > 100 µM
- GI50 [1]: 0.619 µM
- TGI [1]: 34.1 µM
- CC50 [1, 2]: > 100 µM
- GI50 (U-251): 0.652 µM
- TGI (U-251): > 100 µM
- CC50 (U-251; [2]): > 100 µM
- GI50 (SF-539): 4.12 µM
- TGI (SF-539): > 100 µM
- CC50 (SF-539; [2]): > 100 µM
- GI50 (A498): 13.6 µM
- TGI (A498): 76.9 µM
- CC50 (A498; [2]): > 100 µM
- GI50 (KM12): 1.29 µM
- CC50 (KM12; [2]): > 100 µM
- GI50 (SF-268): 2.13 µM
- TGI (SF-268): 91.9 µM
- CC50 (SF-268; [2]): > 100 µM
- GI50 (HCT-116): 1.74 µM
- LC50 (HCT-116): > 100 µM
- TGI (HCT-116): > 100 µM
- GI50 (SN12C): 5.61 µM
- TGI (SN12C): > 100 µM
- CC50 (SN12C; [2]): > 100 µM
- TGI (UACC-257): > 100 µM
- CC50 (UACC-257; [2]): > 100 µM
- GI50 (EKVX): 5.8 µM
- LC50 (50% cell kill) (EKVX): > 100 µM
- TGI (EKVX): > 100 µM
- GI50 (MDA-MB-468): 20.5 µM
- TGI (MDA-MB-468): > 100 µM
- CC50 (MDA-MB-468; [2]): > 100 µM
- TGI (OVCAR-4): > 100 µM
- CC50 (OVCAR-4; [2]): > 100 µM
- GI50 (K562): 1.73 µM
- TGI (K562): > 100 µM
- CC50 (K562; [2]): > 100 µM
- GI50 (SK-OV-3): 28.5 µM
- TGI (SK-OV-3): > 100 µM
- CC50 (SK-OV-3; [2]): > 100 µM
- GI50 (PC-3): 2.27 µM
- TGI (PC-3): > 100 µM
- CC50 (PC-3; [2]): > 100 µM
- GI50 (SF-295): 1.23 µM
- TGI (SF-295): 25.5 µM
- CC50 (SF-295; [2]): > 100 µM
- GI50 (OVCAR-8): 1.79 µM
- TGI (OVCAR-8): > 100 µM
- CC50 (OVCAR-8; [2]): > 100 µM
- GI50 (SR): 10 µM
- TGI (SR): > 100 µM
- CC50 (SR; [2]): > 100 µM
- TGI (MDA-MB-435): > 100 µM
- CC50 (MDA-MB-435; [2]): > 100 µM
- GI50 (HOP-62): 0.996 µM
- LC50 (concentration giving 50% cell kill) (HOP-62): > 100 µM
- TGI (HOP-62): > 100 µM
- GI50 (MDA-MB-231): 4.13 µM
- TGI (MDA-MB-231): > 100 µM
- CC50 (MDA-MB-231; [2]): > 100 µM
- TGI (OVCAR-5): > 100 µM
- CC50 (OVCAR-5; [2]): > 100 µM
- TGI (UACC-62): > 100 µM
- CC50 (UACC-62; [2]): > 100 µM
